Assay results reported in ChEMBL document CHEMBL4477223, “Design, synthesis and biological evaluation of N-methyl-N-[(1,2,3-triazol-4-yl)alkyl]propargylamines as novel monoamine oxidase B inhibitors” (Bioorg Med Chem, 2016).

What was measured:
[1] = species: Homo sapiens; test: Selectivity index, ratio of IC50 for human recombinant MAO-A to IC50 for human recombinant MAO-B
[2] = Permeability of the compound at pH 7.4 after 18 hrs by PAMPA-BBB assay
[3] = target: T1, Amine oxidase [flavin-containing] B (Homo sapiens, UniProt P27338); test: Inhibition of human recombinant MAO-B preincubated for 30 mins followed by p-tyramine hydrochloride addition measured after 30 mins by Amplex red fluorescence based spectrophotometry
T1 sequence (P27338 whole entry): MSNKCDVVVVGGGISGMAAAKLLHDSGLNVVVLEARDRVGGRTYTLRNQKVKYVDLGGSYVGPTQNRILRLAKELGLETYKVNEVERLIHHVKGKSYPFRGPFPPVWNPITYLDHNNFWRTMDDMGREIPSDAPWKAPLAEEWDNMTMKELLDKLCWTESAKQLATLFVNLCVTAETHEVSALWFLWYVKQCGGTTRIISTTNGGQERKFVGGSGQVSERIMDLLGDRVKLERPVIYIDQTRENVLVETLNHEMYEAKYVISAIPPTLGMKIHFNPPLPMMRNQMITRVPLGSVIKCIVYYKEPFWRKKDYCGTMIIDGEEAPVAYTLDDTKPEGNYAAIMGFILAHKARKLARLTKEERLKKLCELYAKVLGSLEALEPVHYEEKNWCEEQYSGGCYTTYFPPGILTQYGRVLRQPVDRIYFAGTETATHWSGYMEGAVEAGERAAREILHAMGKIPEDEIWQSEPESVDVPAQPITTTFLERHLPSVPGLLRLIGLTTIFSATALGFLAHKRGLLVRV

[4] = target: T2, Amine oxidase [flavin-containing] A (Homo sapiens, UniProt P21397); test: Inhibition of human recombinant MAO-A preincubated for 30 mins followed by p-tyramine hydrochloride addition measured after 30 mins by Amplex red fluorescence based spectrophotometry
T2 sequence (P21397 whole entry): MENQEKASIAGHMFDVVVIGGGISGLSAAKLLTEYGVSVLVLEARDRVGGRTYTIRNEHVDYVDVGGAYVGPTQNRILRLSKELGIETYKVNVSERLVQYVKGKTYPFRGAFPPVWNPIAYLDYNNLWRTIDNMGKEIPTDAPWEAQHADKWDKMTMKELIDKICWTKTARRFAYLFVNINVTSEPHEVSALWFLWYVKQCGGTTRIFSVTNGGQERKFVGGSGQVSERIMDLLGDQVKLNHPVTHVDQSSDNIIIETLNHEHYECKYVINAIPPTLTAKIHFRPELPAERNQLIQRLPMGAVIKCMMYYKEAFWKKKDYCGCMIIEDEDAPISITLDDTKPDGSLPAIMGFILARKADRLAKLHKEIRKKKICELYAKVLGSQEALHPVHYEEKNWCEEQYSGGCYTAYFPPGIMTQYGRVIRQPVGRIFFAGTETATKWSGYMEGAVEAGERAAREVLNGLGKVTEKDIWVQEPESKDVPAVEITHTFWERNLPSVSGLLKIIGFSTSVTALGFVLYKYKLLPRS
Outline: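 hrMAO-A at 0.36 U/mL preincubated with serial inhibitor dilutions for 30 min at 37 °C. Reaction started by adding 1 mM tyramine, 0.04 U/mL HRP and Amplex UltraRed in 0.25 mM sodium phosphate pH 7.4 (final). Resorufin fluorescence read at 530/590 nm for at least 30 min. No-compound activity set as 100%. Interference checked without enzyme.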

[5] = target: T1, Amine oxidase [flavin-containing] B; test: Time-dependent inhibition of human recombinant MAO-B at 10 uM preincubated with enzyme followed by p-tyramine hydrochloride substrate addition by Amplex red fluorescence based spectrophotometry
Outline: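 hrMAO-B was preincubated with inhibitor at 10 µM for 0–360 min. After each preincubation, activity was measured in the standard Amplex UltraRed/tyramine/HRP fluorometric assay at 530/590 nm. Results were expressed as % of control samples versus preincubation time.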

[6] = target: T1, Amine oxidase [flavin-containing] B; test: Irreversible inhibition of human recombinant MAO-B at 50 uM preincubated for 1 h followed by 100 fold enzyme dilution and p-tyramine hydrochloride substrate addition measured after 40 mins by Amplex red fluorescence based spectrophotometry

| Ratio IC50 [1] | Papp at 18 h [2] [×10⁻⁶ cm/s] | IC50 [3] [µM] | IC50 [4] [µM] | TDI [5] | inhibition (INH) [6] | Compound |
| --- | --- | --- | --- | --- | --- | --- |
| 0.9 | 14.8 | 0.6 | 0.5 |  |  | C#CCN(C)Cc1ccc(Cc2cn(C)nn2)cc1 |
| 0.3 | 14.8 | 173 | 56.1 |  |  | C#CCN(C)CCc1cn(CCc2ccccc2)nn1 |
| > 44.6 | 0.6 | 11.2 | > 500 |  |  | C#CCN(C)Cc1cn(CCc2ccccc2)nn1 |
|  | 8.8 to 13.8 |  |  |  |  | CN(C)CCCN1c2ccccc2Sc2ccccc21 [PROMAZINE] |
|  | 1.93 to 2.5 |  |  |  |  | CN1C(C(=O)Nc2ccccn2)=C(O)c2ccccc2S1(=O)=O [PIROXICAM] |
| < 3.2 | 29.9 | 94.7 | < 300 |  |  | C#CCN(C)Cc1nnn(C)c1CCCC |
|  | < 0.78 |  |  |  |  | CCn1cc(C(=O)O)c(=O)c2cc(F)c(N3CCNC(C)C3)c(F)c21 (stereo not given) [LOMEFLOXACIN] |
| 0.1 | 21.4 | 156 | 17.3 |  |  | C#CCN(C)CCc1nnn(-c2ccccc2)c1CCCC |
| 0.5 |  | 249 | 135 |  |  | C#CCN(C)Cc1cn(CC)nn1 |
|  | 0.1 to 0.9 |  |  |  |  | CCn1cc(C(=O)O)c(=O)c2cc(F)c(N3CCNCC3)cc21 [NORFLOXACIN] |
| > 3.9 | 2.3 | 129 | > 500 |  |  | C#CCN(C)Cc1cn(Cc2ccccc2)nn1 |
| 0.2 | 17.2 | 157 | 26.1 |  |  | C#CCN(C)CCc1nnn(-c2ccccc2)c1CCC |
| 0.04 | 17 | 213 | 7.5 |  |  | C#CCN(C)CCc1nnn(-c2ccccc2)c1CC |
|  | 5.3 to 6.5 |  |  |  |  | Clc1cccc(Cl)c1N=C1NCCN1 [CLONIDINE] |
| 2.6 |  | 105 | 267 |  |  | C#CCN(C)Cc1nnn(CC)c1C |
|  | 12 to 17.8 |  |  |  |  | CNCCCN1c2ccccc2CCc2ccccc21 [DESIPRAMINE] |
| 27.7 | 15.6 | 3.5 | 97.1 | Active | Active | C#CCN(C)CCc1cn(Cc2ccccc2)nn1 |
| 5.3 | 4.5 | 5.2 | 27.4 |  |  | C#CCN(C)CCc1ccc(Cc2cn(C)nn2)cc1 |
| 0.4 | 20 | 134 | 47 |  |  | C#CCN(C)CCc1nnn(C(C)c2ccccc2)c1C (stereo not given) |
| 0.03 | 15.6 | 65 | 2.1 |  |  | C#CCN(C)Cc1cccc(Cc2cn(C)nn2)c1 |

| Compound | Ratio IC50 [1] | Papp at 18 h [2] [×10⁻⁶ cm/s] | IC50 [3] [µM] | IC50 [4] [µM] | TDI [5] | inhibition (INH) [6] |
| --- | --- | --- | --- | --- | --- | --- |
| C#CCN(C)CCc1nnn(CC)c1C | 0.4 |  | 238 | 91.2 |  |  |
| C#CCN(C)CCc1cn(CC)nn1 | 1.5 |  | 374 | 554 |  |  |
| CN/C(=N/CCSCc1nc[nH]c1C)NC#N [CIMETIDINE] |  | < 0.7 |  |  |  |  |
| CC(=O)[C@H]1CC[C@H]2[C@@H]3CCC4=CC(=O)CC[C@]4(C)[C@H]3CC[C@]12C [PROGESTERONE] |  | 9.3 to 16.8 |  |  |  |  |
